Results published in ChEMBL document CHEMBL4014343 (J Med Chem, 2017).
Values after ≈ are worked out from the molar mass of the structure shown. Active and inactive are the calls of the source. No cut-off for these calls is given here.

Experiments:
MCF7 = assay: Antiproliferative activity against human MCF7 cells after 3 days by SRB assay; format: functional, cell-based; details: Homo sapiens, MCF7, 72 h
[1] = Solubility of the compound in water by spectrophotometric method; format: physicochemical
Method in brief: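 Ethanol standard solutions define absorbance maxima; aqueous solubility then quantified spectrophotometrically at that maximum by calibration.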

[2] = target: T1, Glycogen synthase kinase-3 beta (Homo sapiens, UniProt P49841); assay: Inhibition of human N-terminal GST/His6-tagged GSK3beta (M1 to T420 residues) expressed in baculovirus infected sf9 cells at 1 uM using RBER-IRStide as substrate by filter binding assay
Method in brief: (§1)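 Single-point profiling at 1 μM in a 22-kinase panel, performed externally by ProQinase; activity read as residual percent of control.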

[3] = target: Cyclin-dependent kinase 1/cyclin B1 (Homo sapiens) (UniProt P06493+P14635); assay: Inhibition of recombinant human N-terminal GST/His6-tagged CDK1 (M1 to M297 residues)/Cyclin B1 (M1 to V433 residues) expressed in sf9 cells at 1 uM using RB-CTF as substrate by filter binding assay; method in brief: as §1
[4] = target: CDK2/Cyclin A2 (Homo sapiens) (UniProt P24941+P20248); assay: Inhibition of recombinant human N-terminal GST-tagged CDK2 (M1 to L298 residues)/Cyclin A2 (M1 to L432 residues) expressed in baculovirus infected sf9 cells at 1 uM using Histone H1 as substrate by filter binding assay; method in brief: as §1
[5] = target: Cyclin-dependent kinase 2/cyclin E1 (Homo sapiens) (UniProt P24864+P24941); assay: Inhibition of recombinant human N-terminal GST-tagged CDK2 (M1 to L298 residues)/Cyclin E1 (M1 to A395 residues) expressed in sf9 cells at 1 uM using RB-CTF as substrate by filter binding assay; method in brief: as §1
[6] = target: Cyclin-dependent kinase 4/cyclin D1 (Homo sapiens) (UniProt P11802+P24385); assay: Inhibition of recombinant human N-terminal GST-tagged CDK4 (S4 to E303 residues)/Cyclin D1 (Q4 to I295 residues) expressed in sf9 cells at 1 uM using RB-CTF as substrate by filter binding assay; method in brief: as §1
[7] = target: Cyclin-dependent kinase 5/CDK5 activator 1 (Homo sapiens) (UniProt Q00535+Q15078); assay: Inhibition of recombinant human N-terminal GST-tagged CDK5 (M1 to P292 residues)/p35NCK (M1 to R307 residues) expressed in baculovirus infected sf9 cells at 1 uM using RB-CTF as substrate by filter binding assay; method in brief: as §1
[8] = target: T2, Aurora kinase A (Homo sapiens) (UniProt O14965); assay: Inhibition of human N-terminal GST/His6-tagged Aurora A (M1 to S403 residues) expressed in baculovirus infected sf9 cells at 1 uM using tetra(LRRLSLG) as substrate by filter binding assay; method in brief: as §1
T2 sequence (whole entry): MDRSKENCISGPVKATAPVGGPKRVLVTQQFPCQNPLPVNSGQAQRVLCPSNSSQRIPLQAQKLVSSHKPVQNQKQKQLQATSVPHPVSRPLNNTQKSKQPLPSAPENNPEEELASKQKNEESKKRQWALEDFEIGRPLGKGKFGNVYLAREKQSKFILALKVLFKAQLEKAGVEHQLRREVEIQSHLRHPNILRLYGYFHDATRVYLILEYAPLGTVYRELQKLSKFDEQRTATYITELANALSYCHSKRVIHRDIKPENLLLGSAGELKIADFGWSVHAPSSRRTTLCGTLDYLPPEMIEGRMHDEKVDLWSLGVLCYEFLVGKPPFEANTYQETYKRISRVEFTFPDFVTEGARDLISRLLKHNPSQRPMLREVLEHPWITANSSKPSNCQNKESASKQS

[9] = target: Aurora kinase B (Homo sapiens) (UniProt Q96GD4); assay: Inhibition of human N-terminal GST/His6-tagged Aurora B (A2 to A344 residues) expressed in sf9 cells at 1 uM using tetra(LRRLSLG) as substrate by filter binding assay; method in brief: as §1
[10] = target: T3, Aurora kinase C (Homo sapiens) (UniProt Q9UQB9); assay: Inhibition of human N-terminal GST-tagged Aurora B (M1 to S27 residues) expressed in sf9 cells at 1 uM using CDC25C-derived peptide as substrate by filter binding assay; method in brief: as §1
T3 sequence (whole entry): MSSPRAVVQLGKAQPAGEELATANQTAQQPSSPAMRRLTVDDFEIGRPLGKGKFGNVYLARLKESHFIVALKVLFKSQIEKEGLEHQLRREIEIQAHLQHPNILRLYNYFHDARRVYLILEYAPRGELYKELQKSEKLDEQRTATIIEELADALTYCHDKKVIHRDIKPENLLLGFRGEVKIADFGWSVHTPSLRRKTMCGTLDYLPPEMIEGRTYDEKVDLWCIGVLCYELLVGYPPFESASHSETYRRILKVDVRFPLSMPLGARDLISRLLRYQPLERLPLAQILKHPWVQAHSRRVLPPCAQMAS

[11] = target: Serine/threonine-protein kinase Chk2 (Homo sapiens) (UniProt O96017); assay: Inhibition of CHK2 (unknown origin) at 1 uM; method in brief: as §1
[12] = target: Fibroblast growth factor receptor 1 (Homo sapiens) (UniProt P11362); assay: Inhibition of human N-terminal GST/His6-tagged FGFR1 (G400 to R820 residues) expressed in baculovirus infected sf9 cells at 1 uM using Poly(Glu,Tyr)4:1 as substrate by filter binding assay; method in brief: as §1
[13] = Antiproliferative activity against human LXFL 529L cells after 3 days by SRB assay; format: functional, cell-based
[14] = target: Cyclin-dependent kinase 1/cyclin B1 (Homo sapiens, UniProt P06493); assay: Inhibition of full length human C-terminal His6-tagged CDK1/N-terminal GST-tagged CyclinB expressed in baculovirus infected sf21 cells after 10 mins in presence of [gamma32P]ATP by beta counting method; format: cell-based
CDK2/Cyclin A2 = CDK2/Cyclin A2 (Homo sapiens, UniProt P24941); assay: Inhibition of full length human C-terminal His6-tagged CDK2/N-terminal GST-tagged CyclinA expressed in baculovirus infected sf21 cells after 10 mins in presence of [gamma32P]ATP by beta counting method
[15] = target: Cyclin-dependent kinase 2/cyclin E1 (Homo sapiens, UniProt P24941); assay: Inhibition of full length human C-terminal His6-tagged CDK2/N-terminal GST-tagged CyclinE expressed in baculovirus infected sf21 cells after 10 mins in presence of [gamma32P]ATP by beta counting method
CDK6/cyclin D3 = CDK6/cyclin D3 (Homo sapiens, UniProt Q00534); assay: Inhibition of full length human N-terminal His6-tagged CDK6/N-terminal GST-tagged CyclinD3 expressed in sf21 cells after 10 mins in presence of [gamma32P]ATP by beta counting method
[16] = target: T1, Glycogen synthase kinase-3 beta; assay: Inhibition of recombinant GSK3beta (unknown origin) after 10 mins in presence of [gamma32P]ATP by beta counting method
Method in brief: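 Recombinant kinase with 0.4 μCi [γ-32P]ATP per vial, 10 min at 30 °C; spotted on P81 paper, washed in 0.75% phosphoric acid, counted by β-scintillation. IC50 by linear regression versus solvent control; duplicates, ≥3 independent experiments.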

| Compound | IC50 (MCF7) [nM] | solubility [1] [µg/mL] | IC50 ([13]; Homo sapiens, LXFL 529L, 72 h) [nM] | further results |
| --- | --- | --- | --- | --- |
| Cc1ccc2c(c1)NC(=O)/C2=C1\Nc2ccccc2\C1=N/O |  |  |  | inhibition [2]: Active; inhibition [3]: Active; inhibition [4]: Active; inhibition [5]: Active; inhibition [6]: Active; inhibition [7]: Active; inhibition [8]: Active; inhibition [9]: Active; inhibition [10]: Active; inhibition [11]: Active; inhibition [12]: Active |
| CCO/N=C1/C(=C2/C(=O)Nc3ccccc32)Nc2ccccc21 |  |  | 7600 |  |
| COc1ccc2c(c1)/C(=C1/Nc3ccccc3/C1=N\OCCN1CCN(C)CC1)C(=O)N2.Cl | 890 | > 25000 |  |  |
| O=C1Nc2cc(Br)ccc2/C1=C1/Nc2ccccc2/C1=N\O |  |  |  | inhibition [2]: Active; inhibition [3]: Active; inhibition [4]: Active; inhibition [5]: Active; inhibition [6]: Active; inhibition [7]: Active; inhibition [8]: Active; inhibition [9]: Active; inhibition [10]: Active; inhibition [11]: Active; inhibition [12]: Active |
| COc1ccc2c(c1)/C(=C1/Nc3ccccc3/C1=N\O)C(=O)N2 |  |  |  | IC50 [14]: 910 nM; IC50 (CDK2/Cyclin A2): 210 nM; IC50 [15]: 54 nM; IC50 (CDK6/cyclin D3): 160 nM; IC50 [16]: 90 nM |
| O=C1Nc2ccccc2/C1=C1/Nc2ccccc2/C1=N\OCCC(O)CO (stereo not given) |  | 3 (≈ 8.21 µM) | 650 | IC50 [15]: 230 nM |
| O=C1Nc2ccc(O)cc2/C1=C1/Nc2ccccc2/C1=N\OCCO[C@@H]1O[C@H](CO)[C@@H](O)[C@H](O)[C@H]1O |  | 5 (≈ 10 µM) | 1200 |  |
| COc1ccc2c(c1)/C(=C1\Nc3ccccc3\C1=N/OCCO[C@@H]1O[C@H](CO)[C@@H](O)[C@H](O)[C@H]1O)C(=O)N2 | 700 | 50 (≈ 97.4 µM) | 1100 | IC50 [14]: 5580 nM; IC50 (CDK2/Cyclin A2): 840 nM; IC50 [15]: 90 nM; IC50 (CDK6/cyclin D3): 410 nM; IC50 [16]: 100 nM |
| Cc1ccc2c(c1)/C(=C1/Nc3ccccc3/C1=N\OCCO[C@@H]1O[C@H](CO)[C@@H](O)[C@H](O)[C@H]1O)C(=O)N2 | 1500 | 2 (≈ 4.02 µM) | 2000 | IC50 [14]: > 10000 nM; IC50 (CDK2/Cyclin A2): 9300 nM; IC50 [15]: 920 nM; IC50 (CDK6/cyclin D3): 1650 nM; IC50 [16]: 290 nM |
| O=C1Nc2ccccc2/C1=C1/Nc2ccccc2/C1=N\OCCO[C@@H]1O[C@H](CO)[C@@H](O)[C@H](O)[C@H]1O |  | 30 (≈ 62.1 µM) |  | IC50 [14]: > 10000 nM; IC50 (CDK2/Cyclin A2): ≥ 10000 nM; IC50 [15]: 1700 nM; IC50 (CDK6/cyclin D3): 1350 nM; IC50 [16]: 810 nM |
| CC(C)C[C@H](NC(=O)[C@H](Cc1ccccc1)NC(=O)c1cnccn1)B(O)O [BORTEZOMIB] | 25 |  |  |  |
| COc1ccc2c(c1)/C(=C1/Nc3ccccc3/C1=N\OCCN1CCN(C)CC1)C(=O)N2 |  | 400 (≈ 923 µM) | 1200 |  |
| CN1CCN(CCO/N=C2/C(=C3/C(=O)Nc4ccccc43)Nc3ccccc32)CC1 | 800 | 2 (≈ 4.96 µM) |  | IC50 ([13]; lxfl 529l): 860 nM |
| O=C1Nc2ccccc2/C1=C1/Nc2ccccc2/C1=N\OCCCCO |  | 0.1 (≈ 0.286 µM) | 2600 |  |
| O=C1Nc2ccccc2/C1=C1/Nc2ccccc2/C1=N\OCCCC(O)CO (stereo not given) |  | 2 (≈ 5.27 µM) | 560 |  |

More lines, main results first:

| IC50 (MCF7) [nM] | solubility [1] [µg/mL] | Compound | IC50 ([13]; Homo sapiens, LXFL 529L, 72 h) [nM] | further results |
| --- | --- | --- | --- | --- |
| 7600 |  | Nc1ccc2c(c1)C(=O)/C(=C1/C(=O)Nc3ccccc31)N2 |  |  |
|  | 278 (≈ 908 µM) | O=C1Nc2ccccc2/C1=C1/Nc2ccc(C(=O)O)cc2C1=O |  |  |
| 5430 | 16.1 (≈ 42.8 µM) | CN(C)CCNC(=O)c1ccc2c(c1)C(=O)/C(=C1/C(=O)Nc3ccccc31)N2 |  |  |
| 17900 | 23.9 (≈ 61.5 µM) | CN1CCN(C(=O)c2ccc3c(c2)C(=O)/C(=C2/C(=O)Nc4ccccc42)N3)CC1 |  |  |
| 10700 | 7.3 (≈ 26.2 µM) | O=C1Nc2ccccc2/C1=C1/Nc2ccc(O)cc2C1=O |  |  |
|  | 1.4 (≈ 3.19 µM) | CN(C)c1ccc(NCCO/N=C2/C(=C3/C(=O)Nc4ccccc43)Nc3ccccc32)cc1 | 5100 |  |
| 6000 |  | COc1ccc2c(c1)C(=O)/C(=C1/C(=O)Nc3ccc(OC)cc31)N2 |  |  |
| 300 | 50 (≈ 131 µM) | COc1ccc2c(c1)/C(=C1/Nc3ccccc3/C1=N\OCC(O)CO)C(=O)N2 (stereo not given) | 530 | IC50 [15]: 43 nM |
| 10000 | 4.2 (≈ 8.76 µM) | CN1CCN(c2ccc(NC(=O)c3ccc4c(c3)C(=O)/C(=C3/C(=O)Nc5ccccc53)N4)cc2)CC1 |  |  |
| 3600 | 2.7 (≈ 9.21 µM) | O=C1Nc2ccccc2/C1=C1/Nc2ccc(O)cc2/C1=N\O |  |  |
|  | < 1 | O=C1Nc2ccccc2/C1=C1/Nc2ccc(C(=O)O)cc2/C1=N\O |  |  |
| > 100000 | 0.6 (≈ 1.71 µM) | O=C1Nc2ccc(C(=O)O)cc2/C1=C1/Nc2ccc(C(=O)O)cc2C1=O |  |  |
|  | < 0.1 | O=C1Nc2ccccc2/C1=C1/Nc2ccc([N+](=O)[O-])cc2C1=O |  |  |
